# Laboratory results reported in ChEMBL document CHEMBL1649405, “Structure-activity relationships study of 6-chloro-4-(2-chlorophenyl)-3-(2-hydroxyethyl) quinolin-2(1H)-one derivatives as novel non-nucleoside anti-hepatitis B virus agents” (Eur J Med Chem, 2011).
# Test system: Hepatitis B virus
# Experiment: Antiviral activity against Hepatitis B virus infected in human HepG2(2.2.15) cells assessed as inhibition of viral surface antigen secretion after 6 days by ELISA
# Format: functional, organism-based
# Details: HepG2 2.2.15, 144 h
# In short: (§1)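 HepG 2.2.15 cells in DMEM with 10% FBS, 37 °C, 5% CO2. Treated for 6 days with refeeding every other day. Culture medium centrifuged at 6000 g to clear debris. HBeAg or HBsAg measured by quantitative ELISA on a microplate reader. IC50 = concentration giving 50% inhibition of secretion. Mean of two independent experiments.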
row,SMILES,IC50
1,O=C(/C=C/c1cccc(F)c1)OCCc1c(-c2ccccc2Cl)c2cc(Cl)ccc2[nH]c1=O,33 µM
2,C=CCn1c(=O)c(CCO)c(-c2ccccc2Cl)c2cc(Cl)ccc21,10 µM
3,O=C(OCCc1c(-c2ccccc2Cl)c2cc(Cl)ccc2[nH]c1=O)C1CCCCC1,27 µM
4,CC(=O)N1CCC(C(=O)OCCc2c(-c3ccccc3Cl)c3cc(Cl)ccc3[nH]c2=O)CC1,51 µM

# Other lines, results leading:
row,IC50,SMILES
1,57 µM,CC(=O)OCC(=O)OCCc1c(-c2ccccc2Cl)c2cc(Cl)ccc2[nH]c1=O
2,86 µM,O=c1[nH]c2ccc(Cl)cc2c(-c2ccccc2Cl)c1CCO
3,23 µM,C/C=C/C=C/C(=O)OCCc1c(-c2ccccc2Cl)c2cc(Cl)ccc2[nH]c1=O
4,95 µM,CCOCC(=O)OCCc1c(-c2ccccc2Cl)c2cc(Cl)ccc2[nH]c1=O

# Test system: not listed separately
# Experiment: Selectivity index, ratio of CC50 for human HepG2(2.2.15) cells to IC50 for Hepatitis B virus infected in human HepG2(2.2.15) cells assessed as inhibition of viral e antigen secretion
# Format: functional
# Details: not given
# In short: (§2)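 Ratio of CC50 in HepG 2.2.15 cells to the IC50 for HBeAg or HBsAg secretion. Both values come from ELISA and cytotoxicity runs on the same cell line. Each input is the mean of two independent experiments.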
row,SMILES,Selectivity Index
1,CC(=O)OCC(=O)OCCc1c(-c2ccccc2Cl)c2cc(Cl)ccc2[nH]c1=O,1.4
2,O=C(/C=C/c1cccc(F)c1)OCCc1c(-c2ccccc2Cl)c2cc(Cl)ccc2[nH]c1=O,>58
3,C=CCn1c(=O)c(CCO)c(-c2ccccc2Cl)c2cc(Cl)ccc21,1.9
4,O=c1[nH]c2ccc(Cl)cc2c(-c2ccccc2Cl)c1CCO,1
5,O=C(OCCc1c(-c2ccccc2Cl)c2cc(Cl)ccc2[nH]c1=O)C1CCCCC1,1.1
6,C/C=C/C=C/C(=O)OCCc1c(-c2ccccc2Cl)c2cc(Cl)ccc2[nH]c1=O,17
7,CC(=O)N1CCC(C(=O)OCCc2c(-c3ccccc3Cl)c3cc(Cl)ccc3[nH]c2=O)CC1,<1
8,CCOCC(=O)OCCc1c(-c2ccccc2Cl)c2cc(Cl)ccc2[nH]c1=O,<1

# Test system: not listed separately
# Experiment: Selectivity index, ratio of CC50 for human HepG2(2.2.15) cells to IC50 for Hepatitis B virus infected in human HepG2(2.2.15) cells assessed as inhibition of viral surface antigen secretion
# Format: functional
# Details: not given
# In short: as §2
row,SMILES,Selectivity Index
1,CC(=O)OCC(=O)OCCc1c(-c2ccccc2Cl)c2cc(Cl)ccc2[nH]c1=O,1.8
2,O=C(/C=C/c1cccc(F)c1)OCCc1c(-c2ccccc2Cl)c2cc(Cl)ccc2[nH]c1=O,>48
3,C=CCn1c(=O)c(CCO)c(-c2ccccc2Cl)c2cc(Cl)ccc21,2.3
4,O=c1[nH]c2ccc(Cl)cc2c(-c2ccccc2Cl)c1CCO,4.4
5,O=C(OCCc1c(-c2ccccc2Cl)c2cc(Cl)ccc2[nH]c1=O)C1CCCCC1,1.4
6,C/C=C/C=C/C(=O)OCCc1c(-c2ccccc2Cl)c2cc(Cl)ccc2[nH]c1=O,19
7,CC(=O)N1CCC(C(=O)OCCc2c(-c3ccccc3Cl)c3cc(Cl)ccc3[nH]c2=O)CC1,1.6
8,CCOCC(=O)OCCc1c(-c2ccccc2Cl)c2cc(Cl)ccc2[nH]c1=O,1.4

# Test system: Hepatitis B virus
# Experiment: Antiviral activity against Hepatitis B virus infected in human HepG2(2.2.15) cells assessed as inhibition of viral e antigen secretion after 6 days by ELISA
# Format: functional, organism-based
# Details: HepG2 2.2.15, 144 h
# In short: as §1
row,SMILES,IC50
1,O=C(/C=C/c1cccc(F)c1)OCCc1c(-c2ccccc2Cl)c2cc(Cl)ccc2[nH]c1=O,27 µM
2,C=CCn1c(=O)c(CCO)c(-c2ccccc2Cl)c2cc(Cl)ccc21,12 µM
3,O=C(OCCc1c(-c2ccccc2Cl)c2cc(Cl)ccc2[nH]c1=O)C1CCCCC1,34 µM
4,CC(=O)N1CCC(C(=O)OCCc2c(-c3ccccc3Cl)c3cc(Cl)ccc3[nH]c2=O)CC1,> 82 µM

# Other lines, results leading:
row,IC50,SMILES
1,71 µM,CC(=O)OCC(=O)OCCc1c(-c2ccccc2Cl)c2cc(Cl)ccc2[nH]c1=O
2,360 µM,O=c1[nH]c2ccc(Cl)cc2c(-c2ccccc2Cl)c1CCO
3,26 µM,C/C=C/C=C/C(=O)OCCc1c(-c2ccccc2Cl)c2cc(Cl)ccc2[nH]c1=O
4,> 130 µM,CCOCC(=O)OCCc1c(-c2ccccc2Cl)c2cc(Cl)ccc2[nH]c1=O

# Test system: Hepatitis B virus
# Experiment: Antiviral activity against Hepatitis B virus infected in human HepG2(2.2.15) cells assessed as inhibition of viral DNA replication after 6 days by PCR analysis
# Format: functional, organism-based
# Details: Hepatitis B virus, HepG2 2.2.15, 144 h; read-out: IC50
# In short: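 HepG 2.2.15 cells in DMEM with 10% FBS, 5 mM L-glutamine, penicillin/streptomycin, 37 °C, 5% CO2; seeded 5 × 10^5 per well, medium changed every 2 days. Compound added after 6 days, refed every other day for 6 more days. HBV DNA by real-time PCR against a cloned HBV plasmid standard series. IC50 = 50% inhibition. Mean of two independent experiments.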
row,IC50,SMILES
1,110 µM,O=C(/C=C/c1cccc(F)c1)OCCc1c(-c2ccccc2Cl)c2cc(Cl)ccc2[nH]c1=O

# Test system: not listed separately
# Experiment: Cytotoxicity against human HepG2(2.2.15) cells
# Format: cell-based
# Details: not given
# In short: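 HepG 2.2.15 cells in DMEM with 10% FBS, 37 °C, 5% CO2. CC50 = concentration killing 50% of cells. Mean of two independent experiments.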
row,SMILES,CC50
1,CC(=O)OCC(=O)OCCc1c(-c2ccccc2Cl)c2cc(Cl)ccc2[nH]c1=O,100 µM
2,O=C(/C=C/c1cccc(F)c1)OCCc1c(-c2ccccc2Cl)c2cc(Cl)ccc2[nH]c1=O,> 1600 µM
3,C=CCn1c(=O)c(CCO)c(-c2ccccc2Cl)c2cc(Cl)ccc21,23 µM
4,O=c1[nH]c2ccc(Cl)cc2c(-c2ccccc2Cl)c1CCO,380 µM
5,O=C(OCCc1c(-c2ccccc2Cl)c2cc(Cl)ccc2[nH]c1=O)C1CCCCC1,38 µM
6,C/C=C/C=C/C(=O)OCCc1c(-c2ccccc2Cl)c2cc(Cl)ccc2[nH]c1=O,440 µM
7,CC(=O)N1CCC(C(=O)OCCc2c(-c3ccccc3Cl)c3cc(Cl)ccc3[nH]c2=O)CC1,82 µM
8,CCOCC(=O)OCCc1c(-c2ccccc2Cl)c2cc(Cl)ccc2[nH]c1=O,130 µM
